# According to ChEMBL document CHEMBL5724801, “EUbOPEN Chemogenomics Library - Multiplex” (2024):
# Several values for one entry are separate records, joined by “and”; a condition that tells them apart may be missing. Identical values can stand only once.
# Experiments:
# U2OS = experiment: Multiplex assay against U2OS; format: toxicity, cell-based; settings: human
# Procedure, shortened: (§1)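 Per cents of healthy-nucleus cells form the tubulin, mitochondrial-mass and membrane-permeability phenotype values. Live cells were stained at seeding with Hoechst33342, BioTracker Green Microtubule Cytoskeleton Dye, MitoTracker Red and Annexin V Alexa Fluor 680. After compound addition they were imaged on a CQ1 microscope at 37°C and 5% CO2, and CellPathfinder machine-learning gating split them into Hoechst high-intensity objects or normal cells, normal cells into healthy, pyknosed or fragmented nuclei, and pyknosed cells into mitotic or apoptotic.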
# HEK-293T = experiment: Multiplex assay against HEK293T; format: toxicity, cell-based; settings: human; procedure, shortened: as §1
# [1] = 12 h, 1 µM, compound concentration 1 uM
# [2] = 12 h, 10 µM, compound concentration 10 uM
# [3] = 24 h, 1 µM, compound concentration 1 uM
# [4] = 24 h, 10 µM, compound concentration 10 uM
# [5] = 48 h, 1 µM, compound concentration 1 uM
# [6] = 48 h, 10 µM, compound concentration 10 uM
smiles,measurement,setting,value
O=C1c2c(Br)c(Br)c(Br)c(Br)c2C(=O)N1c1ncc[nH]1,Population Apoptotic (%),U2OS; [1],34.38% and 22.22%
same,Population Fragmented Nuclei (%),U2OS; [1],2.78% and 4.62%
same,Population Healthy Nuclei (%),U2OS; [1],88.33% and 79.77%
same,Population Hoechst High Intensity Objects (%),U2OS; [1],0%
same,Population Membrane Permeable-Phenotype (%),U2OS; [1],2.52% and 6.52%
same,Population Mitochondria Different-Phenotype (%),U2OS; [1],0.94% and 6.52%
same,Population Mitotic Cells (%),U2OS; [1],65.62% and 77.78%
same,Population Normal (%),U2OS; [1],100%
same,Population Pyknosed Nuclei (%),U2OS; [1],8.89% and 15.61%
same,Population Tubulin-Different-Phenotype (%),U2OS; [1],1.26% and 0.72%
same,Total Cell Count,U2OS; [1],360 and 173
same,Population Apoptotic (%),U2OS; [2],30.95% and 44.44%
same,Population Fragmented Nuclei (%),U2OS; [2],1.83% and 1.43%
same,Population Healthy Nuclei (%),U2OS; [2],88.58% and 85.71%
same,Population Hoechst High Intensity Objects (%),U2OS; [2],0%
same,Population Membrane Permeable-Phenotype (%),U2OS; [2],0.77% and 1.67%
same,Population Mitochondria Different-Phenotype (%),U2OS; [2],0% and 5%
same,Population Mitotic Cells (%),U2OS; [2],69.05% and 55.56%
same,Population Normal (%),U2OS; [2],100%
same,Population Pyknosed Nuclei (%),U2OS; [2],9.59% and 12.86%
same,Population Tubulin-Different-Phenotype (%),U2OS; [2],0.77% and 0.83%
same,Population Apoptotic (%),U2OS; [3],47.37% and 28.12%
same,Population Fragmented Nuclei (%),U2OS; [3],1.69% and 4.85%
same,Population Healthy Nuclei (%),U2OS; [3],90.27% and 81.06%
same,Population Hoechst High Intensity Objects (%),U2OS; [3],0.21% and 0%
same,Population Membrane Permeable-Phenotype (%),U2OS; [3],1.17% and 4.35%
same,Population Mitochondria Different-Phenotype (%),U2OS; [3],0.47% and 3.8%
same,Population Mitotic Cells (%),U2OS; [3],52.63% and 71.88%
same,Population Normal (%),U2OS; [3],99.79% and 100%
same,Population Pyknosed Nuclei (%),U2OS; [3],8.03% and 14.1%
same,Population Tubulin-Different-Phenotype (%),U2OS; [3],1.41% and 1.63%
same,Total Cell Count,U2OS; [3],474 and 227
same,Population Apoptotic (%),U2OS; [4],43.1% and 37.93%
same,Population Fragmented Nuclei (%),U2OS; [4],1.95% and 1.6%
same,Population Healthy Nuclei (%),U2OS; [4],88.62% and 82.89%
same,Population Hoechst High Intensity Objects (%),U2OS; [4],0%
same,Population Membrane Permeable-Phenotype (%),U2OS; [4],0.73% and 3.87%
same,Population Mitochondria Different-Phenotype (%),U2OS; [4],0% and 3.87%
same,Population Mitotic Cells (%),U2OS; [4],56.9% and 62.07%
same,Population Normal (%),U2OS; [4],100%
same,Population Pyknosed Nuclei (%),U2OS; [4],9.43% and 15.51%
same,Population Tubulin-Different-Phenotype (%),U2OS; [4],0% and 0.65%
same,Population Apoptotic (%),U2OS; [5],46.91% and 35.59%
same,Population Fragmented Nuclei (%),U2OS; [5],2.45% and 2.79%
same,Population Healthy Nuclei (%),U2OS; [5],88.91% and 82.23%
same,Population Hoechst High Intensity Objects (%),U2OS; [5],0%
same,Population Membrane Permeable-Phenotype (%),U2OS; [5],1.56% and 1.23%
same,Population Mitochondria Different-Phenotype (%),U2OS; [5],0.24% and 3.09%
same,Population Mitotic Cells (%),U2OS; [5],53.09% and 64.41%
same,Population Normal (%),U2OS; [5],100%
same,Population Pyknosed Nuclei (%),U2OS; [5],8.64% and 14.97%
same,Population Tubulin-Different-Phenotype (%),U2OS; [5],0.84% and 0.31%
same,Total Cell Count,U2OS; [5],938 and 394
same,Population Apoptotic (%),U2OS; [6],50.54% and 55.88%
same,Population Fragmented Nuclei (%),U2OS; [6],4.81% and 1.63%
same,Population Healthy Nuclei (%),U2OS; [6],86.74% and 87.25%
same,Population Hoechst High Intensity Objects (%),U2OS; [6],0%
same,Population Membrane Permeable-Phenotype (%),U2OS; [6],0.31% and 3.37%
same,Population Mitochondria Different-Phenotype (%),U2OS; [6],0% and 1.12%
same,Population Mitotic Cells (%),U2OS; [6],49.46% and 44.12%
same,Population Normal (%),U2OS; [6],100%
same,Population Pyknosed Nuclei (%),U2OS; [6],8.45% and 11.11%
same,Population Tubulin-Different-Phenotype (%),U2OS; [6],0.31% and 1.87%
same,Population Apoptotic (%),HEK-293T; [1],13.1% and 15.91%
same,Population Fragmented Nuclei (%),HEK-293T; [1],2.88% and 4.84%
same,Population Healthy Nuclei (%),HEK-293T; [1],55.33% and 24.19%
same,Population Hoechst High Intensity Objects (%),HEK-293T; [1],0%
same,Population Membrane Permeable-Phenotype (%),HEK-293T; [1],0.52% and 0%
same,Population Mitochondria Different-Phenotype (%),HEK-293T; [1],30.21% and 20%
same,Population Mitotic Cells (%),HEK-293T; [1],86.9% and 84.09%
same,Population Normal (%),HEK-293T; [1],100%
same,Population Pyknosed Nuclei (%),HEK-293T; [1],41.79% and 70.97%
same,Total Cell Count,HEK-293T; [1],347 and 124
same,Population Apoptotic (%),HEK-293T; [2],11.88% and 18.7%
same,Population Fragmented Nuclei (%),HEK-293T; [2],3.09% and 4.38%
same,Population Hoechst High Intensity Objects (%),HEK-293T; [2],0.28% and 0%
same,Population Membrane Permeable-Phenotype (%),HEK-293T; [2],0.82% and 0%
same,Population Mitochondria Different-Phenotype (%),HEK-293T; [2],30.74% and 20%
same,Population Mitotic Cells (%),HEK-293T; [2],88.12% and 81.3%
same,Population Normal (%),HEK-293T; [2],99.72% and 100%
same,Population Pyknosed Nuclei (%),HEK-293T; [2],28.37% and 76.88%
same,Total Cell Count,HEK-293T; [2],357 and 160
same,Population Apoptotic (%),HEK-293T; [3],7.29% and 20.59%
same,Population Fragmented Nuclei (%),HEK-293T; [3],2.82% and 1.69%
same,Population Healthy Nuclei (%),HEK-293T; [3],81.23% and 40.68%
same,Population Hoechst High Intensity Objects (%),HEK-293T; [3],0%
same,Population Membrane Permeable-Phenotype (%),HEK-293T; [3],0.41% and 0%
